Laboratory results as given in ChEMBL document CHEMBL4680238, “Novel octapeptide-DTX prodrugs targeting MMP-7 as effective agents for the treatment of colorectal cancer with lower systemic toxicity” (Eur J Med Chem, 2020).
Residues, ends and D or L forms follow the SMILES beside them. *: point of attachment. X1 = CC(=O)O[C@@]12CO[C@@H]1C[C@H](O)[C@@]1(C)C(=O)[C@H](O)C3=C(C)[C@@H](OC(=O)[C@H](OC(=O)OCc4ccc(N*)cc4)[C@@H](NC(=O)OC(C)(C)C)c4ccccc4)C[C@@](O)([C@@H](OC(=O)c4ccccc4)[C@H]21)C3(C)C

Key:
[1] = Drug uptake in BALB/c nude mouse xenografted with human HCT-116 cells assessed as drug level in liver at 5 mg/kg, iv measured up to 24 hrs by LC-MS/MS analysis; assay type: ADME, organism-based; settings: in vivo
Procedure, shortened: (§1)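 Male BALB/c nude mice bearing s.c. HCT116 tumours (200-300 mm3), 20 per group. Single tail-vein dose of 5 mg/kg. Five mice per group killed at 0.5, 4, 8 and 24 h and heart-perfused with PBS. Tissues homogenized in saline (4 µL/mg) and precipitated with methanol containing paclitaxel internal standard. Prodrug, released DTX and free DTX measured by LC-MS/MS.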

[2] = Apparent clearance in Sprague-Dawley rat assessed as docetaxel level at 5 mg/kg, iv measured up to 72 hrs by LC-MS/MS analysis; assay type: ADME, organism-based; settings: in vivo
Procedure, shortened: (§2)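 Male SD rats (180-200 g), fasted 12 h with free water, n = 3 per group. Single tail-vein dose of 5 mg/kg in 0.5% DMSO/5% castor oil/5% ethanol/89.5% saline. Retro-orbital blood drawn 0.083-72 h with heparin. Plasma protein-precipitated with methanol containing paclitaxel internal standard, then analysed by LC-MS/MS. Parameters from non-compartmental analysis, mean ± SD. For the DTX group, parameters were calculated after converting dose to the molar equivalent of the prodrug.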

[3] = Drug uptake in BALB/c nude mouse xenografted with human HCT-116 cells assessed as drug level in kidney at 5 mg/kg, iv measured up to 24 hrs by LC-MS/MS analysis; assay type: ADME, organism-based; settings: in vivo; procedure, shortened: as §1
SW-620 [4] = assay: Cytotoxicity against human SW-620 cells assessed as reduction in cell viability after 72 hrs by MTT assay; assay type: functional, cell-based; settings: SW-620, 72 h
Procedure, shortened: (§3)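 Cells seeded at 5000/well and precultured 1 day. HCT116 grown in McCoy's 5A + 10% FBS; SW620 and HEK293 in DMEM + 10% FBS; CCD18Co in DMEM + 15% FBS. Compounds from 0.1 M DMSO stocks were tested at 10^-10 to 10^-4 mol/L in sixplicate: HCT116 and HEK293 for 48 h, SW620 and CCD18Co for 72 h, at 37 °C, 5% CO2. MTT (5 mg/mL) added for 4 h, then A570 read; IC50 estimated.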

[5] = AUC (0 to t) in Sprague-Dawley rat assessed as docetaxel level at 5 mg/kg, iv measured up to 72 hrs by LC-MS/MS analysis; assay type: ADME, organism-based; set-up: route intravenous, dose 5 mg/kg, time <=72; settings: in vivo; procedure, shortened: as §2
[6] = Half life in Sprague-Dawley rat plasma t 50 ug/ml up to 72 hrs by RP-HPLC analysis; assay type: ADME, cell-free; settings: dose 50 µg/ml
[7] = Toxicity in BALB/c nude mouse xenografted with human HCT-116 cells assessed as reduction in body weight at 5.85 mg/kg, ip administered once for every 7 days for 14 days relative to control; assay type: organism-based; set-up: scale not given: the % may be the effect or the level left; settings: in vivo, 336 h, time 14 day
Procedure, shortened: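 HCT116 cells (2 × 10^6 in 0.2 mL PBS) inoculated subcutaneously into male BALB/c nude mice; at mean tumor volume 100-200 mm3, randomized, six mice per group. Dosed intraperitoneally once every 7 days in DMSO (0.5%)/castor oil (5%)/ethanol (5%)/saline (89.5%), 0.1 mL per 10 g; vehicle controls received solvent. Body weight monitored every other day or three days; mice weighed on day 14.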

[8] = MRT (0 to infinity) in Sprague-Dawley rat assessed as docetaxel level at 5 mg/kg, iv measured up to 72 hrs by LC-MS/MS analysis; assay type: ADME, organism-based; settings: in vivo; procedure, shortened: as §2
[9] = Apparent volume of distribution in Sprague-Dawley rat at 5 mg/kg, iv measured up to 72 hrs by LC-MS/MS analysis; assay type: ADME, organism-based; settings: in vivo, read-out: Vz; procedure, shortened: as §2
[10] = Drug uptake in BALB/c nude mouse xenografted with human HCT-116 cells assessed as drug level in tumour at 5 mg/kg, iv measured up to 24 hrs by LC-MS/MS analysis; assay type: ADME, organism-based, Neoplasm; settings: in vivo; procedure, shortened: as §1
[11] = Half life in Sprague-Dawley rat assessed as docetaxel level at 5 mg/kg, iv measured up to 72 hrs by LC-MS/MS analysis; assay type: ADME, organism-based; settings: in vivo; procedure, shortened: as §2
CCD-18Co = assay: Cytotoxicity against human CCD-18Co cells assessed as reduction in cell viability after 72 hrs by MTT assay; assay type: cell-based; procedure, shortened: as §3
SW-620 [12] = assay: Potency index, ratio of 4FDT IC50 to test compound IC50 for Cytotoxicity against human SW-620 cells; assay type: functional
[13] = Toxicity in BALB/c nude mouse xenografted with human HCT-116 cells assessed as disordered myocardial fiber in heart at 11.73 mg/kg, ip administered once for every 7 days for 14 days by H and E staining based assay; assay type: organism-based; settings: in vivo, 336 h, time 14 day
Procedure, shortened: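 At the end of the 14-day ip xenograft study (HCT116, BALB/c nude), heart and liver were collected from vehicle and molar-equivalent dose groups. Tissues fixed in 10% formalin in PBS and stained with H&E. Liver examined at 400×, heart at 100×.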

[14] = Toxicity in BALB/c nude mouse xenografted with human HCT-116 cells assessed as reduction in body weight at 23.4 mg/kg, ip administered once for every 7 days for 14 days relative to control; assay type: organism-based; set-up: scale not given: the % may be the effect or the level left; settings: in vivo, 336 h, time 14 day
Procedure, shortened: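 HCT116 s.c. xenografts in male BALB/c nude mice, n = 6 per group. Dosing was ip once every 7 days for 2 weeks in DMSO/castor oil/ethanol/saline; vehicle controls got solvent. Body weight recorded every other day or every three days. Weight loss taken at day 14. Mean ± SD.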

[15] = Drug uptake in BALB/c nude mouse xenografted with human HCT-116 cells assessed as drug level in heart at 5 mg/kg, iv measured up to 24 hrs by LC-MS/MS analysis; assay type: ADME, organism-based; settings: in vivo; procedure, shortened: as §1
[16] = Apparent clearance in Sprague-Dawley rat at 5 mg/kg, iv measured up to 72 hrs by LC-MS/MS analysis; assay type: ADME, organism-based; settings: Sprague-Dawley, in vivo, read-out: CL(app) (converted); procedure, shortened: as §2
HCT-116 = assay: Antitumour activity against human HCT-116 cells xenografted in BALB/c nude mouse assessed as tumour growth inhibition at 11.7 mg/kg, ip administered once for every 7 days for 14 days relative to control; assay type: functional; settings: HCT-116, ip, 336 h, time 14 day, read-out: TGI
Procedure, shortened: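 Male BALB/c nude mice received s.c. HCT116 cells (2 × 10^6 in 0.2 mL PBS). Once tumours reached 100-200 mm3, mice were randomized into groups of six. Dosing was ip, 0.1 mL/10 g, once every 7 days, in DMSO 0.5%/castor oil 5%/ethanol 5%/saline 89.5%; vehicle controls got solvent. Caliper volume V = L×W²×0.52 read every 2-3 days. Tumours excised and weighed on day 14.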

[17] = Half life in Sprague-Dawley rat at 5 mg/kg, iv measured up to 72 hrs by LC-MS/MS analysis; assay type: ADME, organism-based; settings: in vivo; procedure, shortened: as §2
[18] = Toxicity in ip dosed Kunming mouse measured for 14 days; assay type: organism-based; settings: in vivo, time 14 day
Procedure, shortened: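 Healthy Kunming mice of both sexes, 20 ± 2 g, randomised into 5 groups of 10 matched for weight and size. Compound given once intraperitoneally at 400, 300, 250 or 150 mg/kg in formulation solvent (0.5% DMSO, 5% castor oil, 5% ethanol, 89.5% saline), 0.1 mL per 10 g; vehicle controls received solvent. Deaths recorded daily for 14 days; LD50 by Bliss method.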

CC[C@H](C)[C@H](NC(=O)CNC(=O)[C@H](CCC(N)=O)NC(=O)[C@@H]1CCCN1C(=O)CNC(C)=O)C(=O)N[C@@H](C)C(=O)N[C@@H](CCSC)C(=O)N[C@@H](CCC(N)=O)C(=O)N[C@@H](CC(C)C)C(=O)Nc1ccc(COC(=O)O[C@@H](C(=O)O[C@H]2C[C@@]3(O)[C@@H](OC(=O)c4ccccc4)[C@@H]4[C@]5(OC(C)=O)CO[C@@H]5C[C@H](O)[C@@]4(C)C(=O)[C@H](O)C(=C2C)C3(C)C)[C@@H](NC(=O)OC(C)(C)C)c2ccccc2)cc1 (Ac-GPQGIAMQL-X1)
Drug uptake [1]: Active | CL(app) [2]: 18.98 L/h/kg | Drug uptake [3]: Active | IC50 (SW-620 [4]): 30 nM | AUCt [5]: 247 µg·h/L | half-life at 50 ug/ml [6]: 1450 min | Activity [7]: 4.9% | MRT [8]: 9.04 h | Vd [9]: 10.4 L/kg | Drug uptake [10]: Active | t1/2 [11]: 7.03 h | IC50 (CCD-18Co): > 200 µM | Ratio IC50 (SW-620 [12]): 9 | Activity [13]: Non-Toxic | Activity [14]: 12.2% | Drug uptake [15]: Active | clearance [16]: 9.33 mL/min/kg | inhibition in vivo at 11.7 mg/kg (HCT-116): 46.3% | half-life [17]: 769 min | LD50 at 336 h [18]: 245 mg/kg
